Where a SMILES comes first, the peptide text is derived from it. Bridges are numbered along the chain shown (N, C = ends). Roman numbers before positions name the chains, in order. The star is where a group is joined. X1 = O=C(Cn1cc(CCCC(=O)*)nn1)NC(COCc1cn(CCO[C@H]2O[C@H](CO)[C@@H](O)[C@H](O)[C@@H]2O)nn1)(COCc1cn(CCO[C@H]2O[C@H](CO)[C@@H](O)[C@H](O)[C@@H]2O)nn1)COCc1cn(CCO[C@H]2O[C@H](CO)[C@@H](O)[C@H](O)[C@@H]2O)nn1
Legend:
[1] = system: MB49-Luc orthotopic bladder cancer; conditions: mouse, in vivo
[2] = system: CD86^+ and CD206^+ TAMs, CD4^+ and CD8^+ T cells; test: Multiplex immunofluorescence of whole tumor slices; type: in vivo, mouse; conditions: for CD4^+ T cells in whole tumor slice: saline 1.74%
CD206 [3] = biological target: T1, CD206 (Homo sapiens, UniProt P22897); test: Microscale thermophoresis binding to CD206; conditions: Kd 3.48 μM versus mannose ~1000 μM
NF-κB in RAW264.7 cells = test: Western blot of NF-κB phosphorylation in RAW264.7 cells; type: cell-based; conditions: 50 μM, 24 hours; compared with mannose
MB49-Luc tumor = test: Antitumor efficiency in MB49-Luc tumor-bearing mice; type: in vivo, mouse; conditions: 500 μM, 100 μl, five doses
EJ cells [4] = test: SEM of nanofibrils on EJ cell surface; type: cell-based, human; conditions: 50 μM, 12 and 24 hours
Summary of the method: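 EJ cells (1 × 10⁵ per well) were seeded on silicon wafers and cultured 12 h. Saline or test compound (50 µM) was then added for a further 12 and 24 h. The cell surface was examined by scanning electron microscopy.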

RAW264.7 cells [5] = test: CLSM imaging of bsGP; type: cell-based; conditions: Cy-labeled bsGP
EJ xenograft tumor [6] = test: Antitumor efficiency in EJ xenograft mice; type: in vivo, mouse; conditions: 100 μl, intravenous; for tumor growth inhibition rate, EJ xenograft: 18 days, PepCXCR4 and bsGP 500 μM, plerixafor 100 μM
Summary of the method: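 BALB/c nude mice (6 to 8 weeks, 16 to 18 g) received 5 × 10⁶ EJ cells in 100 µl s.c. in the right flank. Mice were randomised into groups of n = 6. Saline, test compound (500 µM, 100 µl) or plerixafor (100 µM, 100 µl) was given i.v. by tail vein once a day for five doses. Tumor volume was measured by calipers and body weight recorded every other day.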

NF-κB in tumor tissues = test: Western blot of NF-κB phosphorylation in tumor tissues; type: in vivo, mouse; conditions: 500 μM, 100 μl, every 2 days, five times; compared with mannose
[7] = system: tumor fibrosis in MB49-Luc tumor; test: Tumor fibrosis; type: in vivo, mouse; conditions: versus saline and PepCXCR4
[8] = system: pErk and pAkt in tumor tissues; test: Immunohistochemistry of pErk and pAkt in EJ tumor tissues; type: in vivo, mouse; conditions: EJ xenograft, versus saline
[9] = system: CD86^+ and CD206^+ TAMs, CD4^+ and CD8^+ T cells proximal to CXCR4^+ tumor cells; test: Spatial distance of immune cells to CXCR4^+ tumor cells; type: in vivo, mouse
[10] = system: TNF-α, IL-12, IL-10 and TGF-β; test: Intratumoral cytokines in homogenized tumor tissues; type: in vivo, mouse; conditions: versus saline and PepCXCR4
orthotopic bladder tumor = type: in vivo, mouse; conditions: 500 μM, 100 μl, intravesical instillation
Summary of the method: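 Once bladder tumor growth was confirmed, test compound (500 µM, 100 µl) was instilled intravesically and kept in the bladder for 60 min. Whole-body fluorescence was scanned with IVIS at 1, 4, 8, 12, 24, 48 and 72 h. The bladder was exteriorised and imaged ex vivo at 1 h after infusion.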

[11] = system: M2-like (CD206) and M1-like (CD86) macrophages; test: Flow cytometry of TAM polarization in tumors; type: in vivo, mouse
EJ cells [12] = test: Cell viability; type: cell-based, human; conditions: 50 μM, 24 hours, CCK-8; n = 3
Summary of the method: (§1)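 Cells were seeded at 5 × 10⁴ per well in RPMI 1640 and cultured overnight at 37°C, 5% CO₂. Test compound was added at 10, 20, 50, 100, 200 or 500 µM for 24 h, then CCK-8 for 2 h at 37°C. Absorbance was read at 450 nm against a 690 nm reference. Viability = (A_s − A_b)/(A_c − A_b) × 100% versus saline-treated wells. Run in triplicate.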

[13] = Secondary structure by CD and FTIR; type: physicochemical; conditions: CD: 10 μM, deionized water, 25°C, 1 hour; FTIR: 100 μM, distilled water, 60 min
Summary of the method: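 For CD, test compound (10 µM) was dissolved in deionized water at 25°C for 1 h and scanned at 500 nm/min with 0.5 nm resolution, with solvent background subtracted. For FTIR, samples were freshly prepared at 100 µM in distilled water for 60 min, dried on calcium fluoride tablets and recorded.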

EJ cells (CXCR4) = test: CLSM imaging of bsGP; type: cell-based, human
[14] = system: CD8^+ T cells and Tregs in tumor; test: Flow cytometry of tumor T cells; type: in vivo, mouse
EJ cells [15] = test: Transwell migration assay; type: cell-based, human; conditions: 50 μM, 24 hours; versus saline and PepCXCR4
Summary of the method: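 EJ cells (1 × 10⁵) in 150 µl serum-free DMEM were placed in the upper Transwell chamber with saline or test compound (50 µM). Complete medium was in the lower chamber. After 24 h, non-migrated cells were swabbed away. Migrated cells were fixed in 4% paraformaldehyde, stained with 0.05% crystal violet for 10 min, photographed and counted.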

RAW264.7 cells [16] = test: Cell viability; type: cell-based; conditions: 50 μM, 24 hours, CCK-8; n = 3
Summary of the method: as §1

[17] = system: tumor tissue in orthotopic bladder cancer mice; test: Tumor penetration by immunofluorescence of frozen sections; type: in vivo, mouse; conditions: Cy-labeled bsGP; distance from vessels, compared with antibody
Summary of the method: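 Orthotopic EJ xenograft nude mice with tumors of about 200 mm³ received saline or test compound (500 µM, 100 µl) by intravesical instillation. Frozen tumor sections were imaged by confocal microscopy.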

EJ xenograft tumor [18] = conditions: 500 μM, 100 μl, intravenous
EJ cells [19] = test: Colony formation assay; type: cell-based, human; conditions: versus saline and PepCXCR4
Summary of the method: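 EJ cells (200 per well) were grown in DMEM in six-well plates at 37°C, 5% CO₂ until visible colonies appeared. Colonies were rinsed twice with saline, fixed in 4% paraformaldehyde for 15 min and stained with Giemsa for 10 to 30 min. They were photographed and counted. Colony formation efficiency = clones/inoculated cells × 100%.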

[20] = system: pErk and pAkt (CXCR4 downstream) in EJ cells; test: Western blot of Erk and Akt phosphorylation in EJ cells; type: cell-based, human; conditions: for phosphorylation of Erk and Akt: 50 μM, 24 hours
Summary of the method: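 EJ cells were lysed in buffer with protease inhibitor and centrifuged 15 min; protein was measured by BCA. 30 µg protein was run on SDS-PAGE and transferred to PVDF. Membranes were blocked 1 to 2 h at room temperature in 5% nonfat milk, 0.1% Tween 20, 10 mM TBS. Primary antibody was applied overnight at 4°C, then secondary for 1 to 2 h at room temperature. Detection was by chemiluminescence.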

CD206 [21] = biological target: T1, CD206; conditions: read-out: Kd of mannose; cited from earlier work
[22] = system: CXCR4 (breast and pancreatic cancer); conditions: cited from earlier work
[23] = MB49-Luc, C57BL/6, 500 μM, 100 μl, every other day, five times
[24] = immunofluorescence, versus saline

T1 sequence (P22897 19-1456, species assumed): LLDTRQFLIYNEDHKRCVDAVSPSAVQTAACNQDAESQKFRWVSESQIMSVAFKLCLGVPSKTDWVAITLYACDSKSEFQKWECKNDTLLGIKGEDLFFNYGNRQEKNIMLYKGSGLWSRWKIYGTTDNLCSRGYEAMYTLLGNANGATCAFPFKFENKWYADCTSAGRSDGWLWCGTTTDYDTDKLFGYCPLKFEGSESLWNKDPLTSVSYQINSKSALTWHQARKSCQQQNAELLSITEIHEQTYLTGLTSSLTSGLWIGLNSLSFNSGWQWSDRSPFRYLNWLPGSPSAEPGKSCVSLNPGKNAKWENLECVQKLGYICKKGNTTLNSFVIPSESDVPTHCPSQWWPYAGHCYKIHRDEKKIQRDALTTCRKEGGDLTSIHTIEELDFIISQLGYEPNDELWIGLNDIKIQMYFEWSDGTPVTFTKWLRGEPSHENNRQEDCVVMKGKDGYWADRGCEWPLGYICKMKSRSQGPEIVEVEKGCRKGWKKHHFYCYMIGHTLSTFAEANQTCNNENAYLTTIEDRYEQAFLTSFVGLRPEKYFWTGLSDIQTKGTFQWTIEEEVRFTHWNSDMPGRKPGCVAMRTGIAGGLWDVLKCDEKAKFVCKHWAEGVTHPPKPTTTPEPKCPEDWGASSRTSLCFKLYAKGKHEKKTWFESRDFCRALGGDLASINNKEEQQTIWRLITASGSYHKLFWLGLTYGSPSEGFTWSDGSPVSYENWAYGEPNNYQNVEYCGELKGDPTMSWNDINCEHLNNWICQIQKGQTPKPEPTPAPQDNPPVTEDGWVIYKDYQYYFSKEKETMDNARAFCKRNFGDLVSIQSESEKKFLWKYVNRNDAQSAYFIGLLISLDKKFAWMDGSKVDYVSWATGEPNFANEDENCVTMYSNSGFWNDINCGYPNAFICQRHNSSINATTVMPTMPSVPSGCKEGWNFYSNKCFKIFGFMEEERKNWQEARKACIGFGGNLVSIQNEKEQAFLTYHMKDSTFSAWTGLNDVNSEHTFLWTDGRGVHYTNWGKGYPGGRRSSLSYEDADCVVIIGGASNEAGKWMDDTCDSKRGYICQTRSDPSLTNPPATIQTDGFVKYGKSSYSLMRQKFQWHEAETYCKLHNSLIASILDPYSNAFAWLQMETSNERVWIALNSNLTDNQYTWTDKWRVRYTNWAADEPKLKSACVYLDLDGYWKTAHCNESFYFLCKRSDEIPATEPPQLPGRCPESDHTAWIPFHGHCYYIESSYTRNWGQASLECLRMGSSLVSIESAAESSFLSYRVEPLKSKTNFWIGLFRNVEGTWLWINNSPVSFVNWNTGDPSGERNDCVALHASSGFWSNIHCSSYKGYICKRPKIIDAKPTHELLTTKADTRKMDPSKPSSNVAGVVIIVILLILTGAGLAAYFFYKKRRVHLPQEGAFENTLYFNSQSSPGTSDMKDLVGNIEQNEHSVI

C[C@H]1c2cccc(O)c2C(=O)C2=C(O)[C@]3(O)C(=O)C(C(N)=O)=C(O)[C@@H](N(C)C)[C@@H]3[C@@H](O)[C@@H]21 [Dox, doxycycline]
recurrence rate [1]: 89%
survival rate at 60 days [1]: 11%

CC(C)C[C@H](NC(=O)[C@H](Cc1ccc(O)cc1)NC(=O)CNC(=O)[C@H](CC(C)C)NC(=O)[C@@H]1CCCN1C(=O)CCCc1cn(CC(=O)NC(COCc2cn(CCO[C@H]3O[C@H](CO)[C@@H](O)[C@H](O)[C@@H]3O)nn2)(COCc2cn(CCO[C@H]3O[C@H](CO)[C@@H](O)[C@H](O)[C@@H]3O)nn2)COCc2cn(CCO[C@H]3O[C@H](CO)[C@@H](O)[C@H](O)[C@@H]3O)nn2)nn1)C(=O)NCC(=O)NCCCC[C@H](NC(=O)[C@H](CCCCN)NC(=O)[C@H](CC(=O)O)NC(=O)[C@@H]1CCCN1C(=O)[C@H](CCCNC(=N)N)NC(=O)[C@H](Cc1c[nH]cn1)NC(=O)[C@H](Cc1c[nH]c2ccccc12)NC(=O)[C@H](CO)NC(=O)[C@H](C)NC(=O)CNC(=O)[C@@H](N)CC(C)C)C(=O)N[C@@H](CC(C)C)C(=O)N[C@H](C(=O)N[C@@H](Cc1ccccc1)C(=O)N[C@@H](Cc1ccccc1)C(=O)N[C@@H](C)C(=O)N[C@@H](CCC(=O)O)C(=O)N[C@@H](CS)C(=O)NCC(=O)O)C(C)C [bsGP] (I: H-LGASWHRPDKKLVFFAECG-OH / II: X1-PLGYLG; amide I:11-II:C; N-terminus and C-terminus assumed)
CD4^+ T cells in whole tumor slice [2, 23]: 4.35%
CD206^+ M2-like TAMs in whole tumor slice ([2]; MB49-Luc, C57BL/6, 500 μM, 100 μl, every other day, five times, saline 20.94%): 13.0%
increase of CD86^+ M1-like TAMs ([2]; immunofluorescence): 2.3 fold
increase of CD4^+ T cells [2, 24]: 2.5 fold
increase of CD8^+ T cells [2, 24]: 2.6 fold
affinity relative to mannose (CD206 [3]): about 300 fold
NF-κB phosphorylation in RAW264.7 cells (NF-κB in RAW264.7 cells): effectively activated
body weight loss (C57BL/6 mice; C57BL/6 mice): without loss of body weight
severe systemic toxicity (C57BL/6 mice; intravesical, treatment dose): did not induce severe systemic toxicity
signs of a deteriorating general condition (C57BL/6 mice; red skin or reduced food consumption): no signs of a deteriorating general condition
body weight loss, MB49-Luc (MB49-Luc tumor): no obvious loss of body weight
nanofibrillar network on EJ cell surface (EJ cells [4]): presence of a nanofibrillar network
localization on RAW264.7 cells (RAW264.7 cells [5]): observed on the cytomembrane
body weight loss, EJ xenograft (EJ xenograft tumor [6]; 500 μM, five doses): no obvious loss of body weight
NF-κB phosphorylation in tumor tissues (NF-κB in tumor tissues): effectively activated
tumor fibrosis [7]: strongly inhibited
phosphorylation levels of Erk and Akt in tumor tissues [8]: strongly inhibited
decrease of CD206^+ M2-like TAMs versus saline ([9]; 5- to 10-μm radius): 20%
number of CD86^+ M1-like TAMs near tumor cells ([9]; 5- to 10-μm radius): up to 6.22 × 10^4
CD4^+ T cell counts relative to saline ([9]; spatial distance 10 μm): 4.0 fold
CD8^+ T cell counts relative to saline ([9]; spatial distance 10 μm): 5.5 fold
CD86^+ counts relative to saline ([9]; spatial distance 10 μm (text: 5- to 10-μm radius)): 2.6 times
intratumoral secretion of IL-10 [10]: down-regulated
intratumoral secretion of IL-12 [10]: substantially up-regulated
intratumoral secretion of TGF-β [10]: down-regulated
intratumoral secretion of TNF-α [10]: substantially up-regulated
fluorescence signal at the tumor site (orthotopic bladder tumor): evident fluorescence signals
increase of M1-like TAMs ([11]; from 14.2 to 25.4%): approximately 11.2%
decrease of M2-type macrophages ([11]; from 29.2 to 17.3%): approximately 11.9%
recurrence rate [1]: 22%
survival rate at 60 days [1]: 78%
effect on viability of EJ cells (EJ cells [12]): no substantial impact
secondary structure [13]: random coil structure
localization on EJ cells (EJ cells (CXCR4); Cy-labeled bsGP, 50 μM, pH 7.4, saline, 37°C, 15 min): observed on the cytomembrane of tumor cells (EJ)
colocalization with GFP-encoded CXCR4 (EJ cells (CXCR4); EJ cells transfected with GFP-encoded CXCR4): Overlapping green fluorescence (CXCR4) with red fluorescence (bsGP)
CD4^+Foxp3^+ Tregs ([14]; saline 8.58%): 6.80%
granzyme B^+CD8^+ T cells ([14]; saline 9.44%): 19.60%
proportion of CD45^+CD3^+CD8^+ T cells ([14]; saline 16.3%): 25.8%
migration capacity (EJ cells [15]): evidently decreased
effect on viability of RAW264.7 cells (RAW264.7 cells [16]): no substantial impact
penetration in tumor tissue [17]: deep penetration capability
signal-to-noise ratio (EJ xenograft tumor [18]): 7.8 fold
time of highest tumor accumulation (EJ xenograft tumor [18]): 4 h
time to target tumor tissue (EJ xenograft tumor [18]): ≤ 1 h
tumor accumulation relative to PepCXCR4 (EJ xenograft tumor [18]; 4 hours): nearly fourfold
retention in tumor tissue (EJ xenograft tumor [18]; nanofiber formed in situ): up to 48 hours
cell proliferation capacity (EJ cells [19]): substantially decreased
dose dependence of MAPK pathway suppression (pErk, pAkt) ([20]; 0, 20, 50 and 100 μM for 24 hours, 50 μM for 0, 24, 36, 48 hours): suppressed in a dose-dependent manner
phosphorylation of Erk and Akt [20]: strongly inhibited

OC[C@H]1OC(O)[C@@H](O)[C@@H](O)[C@@H]1O (stereo partly drawn) [mannose]
Kd (CD206 [21]): ~1000 µM

c1cc(CN2CCCNCCNCCCNCC2)ccc1CN1CCCNCCNCCCNCC1 [plerixafor]
tumor growth inhibition rate, EJ xenograft (EJ xenograft tumor [6]): 32%
effect on tumor apoptosis, metastasis and intratumoral Tregs [22]: substantially promote tumor apoptosis, reduce tumor metastasis, and selectively decrease intratumoral Tregs
recurrence rate [1]: 100%
survival rate at 60 days [1]: 0%

LGASWHRPDK [PepCXCR4]
CD4^+ T cells in whole tumor slice [2, 23]: 2.37%
tumor-infiltrating CD8^+ T cells in whole tumor slice ([2]; MB49-Luc, C57BL/6, 500 μM, 100 μl, every other day, five times, saline 3.43%): 4.04%
tumor growth inhibition rate, EJ xenograft (EJ xenograft tumor [6]): 19%
fluorescence signal at the tumor site (orthotopic bladder tumor): evident fluorescence signals
effect on viability of EJ cells (EJ cells [12]): no substantial impact
effect on viability of RAW264.7 cells (RAW264.7 cells [16]): no substantial impact
phosphorylation of Erk and Akt [20]: did not substantially alter
